Data set [1] is described as follows: Plasma concentration in Hartley Duncan guinea pig at 100 mg/kg, po measured at 24 hrs. It counts as ADME, organism-based, Cavia porcellus. Summed up:
(§1)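 Guinea pigs (n = 5) given 100 mg/kg orally once daily for 7 days. Plasma and lung drug levels measured at 2 h and at 24 h after the last dose, as peak and trough.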

For data set [2], the target named is T1, Phosphotyrosine protein phosphatase (Mycobacterium tuberculosis) (UniProt A0A045ISB3).
T1 sequence (whole entry): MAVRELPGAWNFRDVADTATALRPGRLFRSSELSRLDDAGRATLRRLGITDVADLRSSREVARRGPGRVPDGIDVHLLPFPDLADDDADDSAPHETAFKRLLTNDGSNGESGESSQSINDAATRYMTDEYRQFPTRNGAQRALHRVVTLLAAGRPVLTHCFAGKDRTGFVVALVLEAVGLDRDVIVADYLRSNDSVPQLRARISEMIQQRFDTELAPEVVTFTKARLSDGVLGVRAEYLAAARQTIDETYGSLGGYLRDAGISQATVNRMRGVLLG
Kind of data set: Inhibition of Mycobacterium tuberculosis H37Rv ATCC 35837 ptpB infected in human THP1 cells assessed as reduction in intracellular bacterial burden at 20 to 100 uM after 72 hrs post infection relative to DMSO-treated control. It counts as cell-based. In outline: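 PMA-differentiated THP1 cells (1 × 10^6/well) in RPMI with 10% FBS. Inhibitor (0, 20 or 80 μM in DMSO) added, then infected with thawed M. tuberculosis at MOI 1:1 for 3 h and washed 4 times. Medium and inhibitor renewed at 24 h. Cells lysed in 0.05% SDS at 72 h; CFU plated in duplicate and counted after 3 weeks. Triplicate.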

A short description of data set [3]: Kinetic solubility of the compound after 90 mins. Conditions: 1.5 h. It counts as physicochemical.
For data set [4], the system named is Mycobacterium tuberculosis. Kind of data set: Antimycobacterial activity against Mycobacterium tuberculosis H37Rv infected in chronic TB infection induced Hartley Duncan guinea pig model assessed as reduction of granulomatous infiltration in spleen at 100 mg/kg/day, po administered at 24 hrs post infection measured after 56 days post infection by hematoxylin and eosin staining-based assay. It counts as functional, organism-based. In outline:
(§2)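 Chronic aerosol model (63 CFU; oral 100 mg/kg daily for 4 weeks from day 28). Lungs and spleens inspected at 56 days post infection. Tissue fixed in formalin, paraffin-embedded, cut at about 5 μm and stained with hematoxylin and eosin; lesions and granulomas compared with vehicle.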

The test system of data set [5] is Cavia porcellus. Kind of data set: AUCinfinity in Dunkin Hartley guinea pig at 8 mg/kg, po. It counts as ADME, organism-based. More on the design: dose 8 mg/kg, route oral, time infinity. Conditions: in vivo.
The nature of data set [6]: Drug uptake in Hartley Duncan guinea pig lungs at 100 mg/kg, po measured at 2 hrs. It counts as ADME, organism-based, Cavia porcellus. As to conditions: lung, read-out: Drug uptake. In outline:
as §1

Data set [7] deals with Cavia porcellus. In words: Oral bioavailability in Dunkin Hartley guinea pig at 8 mg/kg. It counts as ADME, organism-based. As to conditions: in vivo.
Data set [8] deals with Mycobacterium tuberculosis. In words: Antimycobacterial activity against Mycobacterium tuberculosis H37Rv infected in chronic TB infection induced Hartley Duncan guinea pig model assessed as reduction in necrotic lesions in spleen at 100 mg/kg/day, po administered at 24 hrs post infection measured after 56 days post infection by hematoxylin and eosin staining-based assay. It counts as functional, organism-based. In outline:
as §2

Data set [9] deals with Cavia porcellus. Kind of data set: Toxicity in Hartley Duncan guinea pig assessed as body weight increase at 50 to 100 mg/kg/day, po administered for 7 days. It counts as organism-based. Conditions: in vivo, 168 h. In outline: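 Male Hartley guinea pigs (n = 5) given the compound orally once daily for 7 days at 50 or 100 mg kg–1, as a pre-infection tolerability study. Animals were monitored for adverse drug effects and body-weight change. Plasma and lung drug levels were taken at 2 and 24 h after the last dose.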

Data set [10] deals with Mycobacterium tuberculosis. In words: Antibacterial activity against Mycobacterium tuberculosis H37Rv infected in chronic TB infection induced Hartley Duncan guinea pig model assessed as log reduction in bacterial burden in spleen at 100 mg/kg/day, po administered at 24 hrs post infection measured after 4 weeks post infection. It counts as functional. Summed up: (§3)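 Guinea pigs infected by aerosol with 63 CFU M. tuberculosis, 5 per group, and left untreated for 28 days; baseline lung and spleen burden taken at day 28. Compound (100 mg/kg) or vehicle then given orally daily for 4 weeks. Lung and spleen CFU compared with vehicle.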

Data set [11] deals with Cavia porcellus. In words: Half life in Dunkin Hartley guinea pig at 8 mg/kg, po. It counts as ADME, organism-based. Conditions: in vivo.
Data set [12] relates to Cavia porcellus. In words: Cmax in Dunkin Hartley guinea pig at 4 mg/kg, ip after 0.5 hrs post dose. It counts as ADME, organism-based. More on the design: dose 4 mg/kg, route intraperitoneal. As to conditions: in vivo.
In data set [13] the test system is Cavia porcellus. Kind of data set: Half life in Dunkin Hartley guinea pig at 4 mg/kg, ip. It counts as ADME, organism-based. Conditions: in vivo.
Data set [14] can be described thus: Plasma concentration in Hartley Duncan guinea pig at 100 mg/kg, po measured at 2 hrs. It counts as ADME, organism-based, Cavia porcellus. Summed up: as §1
Data set [15] deals with Mycobacterium tuberculosis. In words: Antibacterial activity against Mycobacterium tuberculosis H37Rv infected in chronic TB infection induced Hartley Duncan guinea pig model assessed as log reduction in bacterial burden in lungs at 100 mg/kg/day, po administered at 24 hrs post infection measured after 4 weeks post infection. It counts as functional. In outline: as §3

For data set [16], the system named is Mycobacterium tuberculosis. Kind of data set: Antimycobacterial activity against Mycobacterium tuberculosis H37Rv infected in chronic TB infection induced Hartley Duncan guinea pig model assessed as reduction of granulomatous infiltration in lungs at 100 mg/kg/day, po administered at 24 hrs post infection measured after 56 days post infection by hematoxylin and eosin staining-based assay. It counts as functional, organism-based. Summed up: as §2

The subject of data set [17] is Cavia porcellus. Kind of data set: Cmax in Dunkin Hartley guinea pig at 8 mg/kg, po after 0.25 hrs post dose. Further details: dose 8 mg/kg, route oral. As to conditions: in vivo. It counts as ADME, organism-based.
In data set [18] the test system is Mycobacterium tuberculosis. In words: Antimycobacterial activity against Mycobacterium tuberculosis H37Rv infected in chronic TB infection induced Hartley Duncan guinea pig model assessed as reduction in necrotic lesions in lungs at 100 mg/kg/day, po administered at 24 hrs post infection measured after 56 days post infection by hematoxylin and eosin staining-based assay. It counts as functional, organism-based. In outline: as §2

Data set [19] is described as follows: Permeability of the compound at 200 uM after 5 hrs by PAMPA assay. It counts as ADME. As to conditions: read-out: permeability.
Data set [20] deals with Cavia porcellus. Kind of data set: AUCinfinity in Dunkin Hartley guinea pig at 4 mg/kg, ip. It counts as ADME, organism-based. Further details: dose 4 mg/kg, route intraperitoneal, time infinity. Conditions: in vivo.
Data set [21] addresses T1, Phosphotyrosine protein phosphatase (Mycobacterium tuberculosis). In words: Inhibition of RFP expressing Mycobacterium tuberculosis H37Rv ATCC 35837 ptpB infected in mouse RAW264.7 cells assessed as prolongation association of PI3P to FYVE2X-FGFP on bacterial phagosome at 80 uM by live-cell imaging method. It counts as cell-based. Summed up:
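RAW264.7 cells transfected with EGFP-2xFYVE plasmid using JetPEI. Next day infected with RFP-M. tuberculosis H37Rv at MOI 5:1, with compound at 80 μM added together with the bacteria. Imaged live immediately, every 30 s, to follow PI3P on phagosomes.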

The test system of data set [22] is Mycobacterium tuberculosis. In words: Antibacterial activity against Mycobacterium tuberculosis H37Rv infected in acute TB infection induced Hartley Duncan guinea pig model assessed as log reduction in bacterial burden in lungs at 100 mg/kg/day, po administered at 24 hrs post infection measured after 4 weeks post infection. It counts as functional. In outline:
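Guinea pigs infected by aerosol with 96 CFU M. tuberculosis H37Rv, 4 per group. Compound (100 mg/kg) or vehicle given orally daily for 4 weeks from 24 h post infection. Lung bacterial burden measured relative to vehicle.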

The source made the active and inactive calls. No cut-off for these calls is given here.

What is called inhibition is the share of the control response that was lost under treatment. What is called AUC is the area under the concentration-time curve, a measure of exposure. High values mean more exposure, low ones less exposure. The Cmax is the maximum level reached in the sampled fluid or tissue.

`Cc1onc(C(=O)O)c1-c1cccc(-c2cc(Cl)c(O)c(Cl)c2)c1`: the concentration at 24 h in [1] came out at 35 ng/mL. In addition, the inhibition in [2] was under 63%. Further, the Kinetic_solubility in data set [3] came out at 200 µM. Further, the result in [4], in data set [8], in data set [16] and in [18] was Active. In addition, the AUC in the data set on Cavia porcellus [5] stood at 230.407 µg·h/mL; with Cavia porcellus [20], 71.854 µg·h/mL. Besides, the concentration at 2 h turned out to be 623 ng/g in data set [6] and 1750 ng/mL in data set [14]. The compound further displayed a F with Cavia porcellus [7] of 156%. Also, the Activity with Cavia porcellus [9] is recorded as over 5%; in [10], 1 deltalog10CFU; in [15], 1 deltalog10CFU; in [22] it was 0.9 deltalog10CFU. Also, the t1/2 in the data set with Cavia porcellus [11] came out at 5.1 h; with Cavia porcellus [13] it was 1.4 h. The highest concentration (Cmax) came to 31519 ng/mL with Cavia porcellus [12] and 111099 ng/mL with Cavia porcellus [17]. Moreover, the Papp at 5 h, 200 µM in data set [19] was 7.81 ×10⁻⁶ cm/s. For the same compound, the TIME in data set [21] was under 0.2 h.

The values above are taken from ChEMBL document CHEMBL4196176, “Structure-Based Design of MptpB Inhibitors That Reduce Multidrug-Resistant Mycobacterium tuberculosis Survival and Infection Burden in Vivo” (J Med Chem, 2018).
